Measured values reported in the EternaBench riboswitch data.

System: MS2 coat protein
Test: apparent Kd, MS2 coat protein; higher = weaker binding; RNA-MaP array; FMN 200 µM where present
Procedure, shortened: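 Two titrations, one without ligand and one with constant ligand, were run with SNAP-549-labelled MS2 coat protein from 0.7 or 1.5 nM, doubling to 3 µM. The targets were designs transcribed by stalled E. coli RNA polymerase on Illumina sequencing-chip clusters, in 100 mM Tris-HCl pH 7.5, 80 mM KCl, 4 mM MgCl2, BSA, DTT, yeast tRNA and Tween-20. The apparent Kd is the median of filtered per-cluster binding-curve fits, with green signal normalised to red-channel RNA signal and control-cluster median Fmax.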

[1] = designed as: OFF switch for flavin mononucleotide, no ligand
[2] = ligand present: flavin mononucleotide, designed as: OFF switch for flavin mononucleotide
[3] = designed as: ON switch for flavin mononucleotide, no ligand
[4] = ligand present: flavin mononucleotide, designed as: ON switch for flavin mononucleotide

Sequence	apparent Kd [1] [nM]	apparent Kd [2] [nM]	apparent Kd [3] [nM]	apparent Kd [4] [nM]
GAUUAACAUGAGGAUCACCCAUGUGAGGAUAUGGAAUGGCUCAUUGUUUGAUUUCCGUCUAGAAGGCACAUCUU	174	160		
GAUUCGGGAGGAUAUACAUGAGGAUCACCCAUGUAUAUAUAAUAUAUUAAAUUAUCAUGUAGAAGGUUUGGGUC	24.2	23.4		
GAUUCGGGAGGAUAUACAUGAGGAUCACCCAUGUGUUUUUUGUGUGUUAUGUUAUCAUGUAGAAGGUUUGGGUC	286	260		
GAUUGACGACAAUUACAUGAGGAUCACCCAUGUUGUAGUAUGCAGGAUAUGUGGUAUAUUAUUUAACAGAAGGGCAAUAAUUUU			81	42.4
GCAACGCCUGACAUGAGGAUCACCCAUGUUAGAUUGUUAUGUCAGGAUAUAGUCUAGAAACUAGACUAGAAGGGAUGUGUUGCU			703	131
GCAACGCCUGACAUGAGGAUCACCCAUGUUAGAUUGUUAUGUCAGGAUAUUGUCGCGAAAUGUGAUGAGAAGGGAUAUGUUGCU			480	48.8
GCACAUGAUACAGGAUAUGUUUAGGAUUUUAUAUACAGUUAUUUUAUUUUGACAGAAGGGUAUACAUGAGGAUCACCCAUGUGC	87.2	58.1		
GCACCAUUGCAAGGAUAUCCUACAGAGGGUGCAGGAGAAGGUGCAUUGGUGAGACUAUAGGACAUGAGGAUCACCCAUGUACCG			68	32.7
GCACGACAUGUAGGAUAUCGAGCGCCGGGCGCUCGAGAAGGACAUGAGGAUCACCCAUGUAUUCUGAGUGACCGAGGUCGUUGC	47.9	431		
GCACGGUAUGUAGGAUAUGCAUAGCAUUGCUAUGCAGAAGGACAUGAGGAUCACCCAUGUAUGUAUUCCAUAUAUUUCCCGUGC	5.55	5.87		
GCACUGGAUGUAGGAUAUCAGGACGAUAAGUCCUGAGAAGGACAUGAGGAUCACCCAUGUAAAAUCUCACCAGUGCAUAAUAUA	13.6	16.6		
GCACUGGAUGUAGGAUAUCAGGACGAUAAGUCCUGAGAAGGACAUGAGGAUCACCCAUGUCUCAAAUACCAGUGCAAUAAUAUA	12.3	14.8		
GCACUUGCGUAGAAGGUACAUUAUAAUUAAUUGUAAGGAUAUACAAACAUGAGGAUCACCCAUGUAAAUGGAAUUUGCAAGUGC			6.52	6.36
GCAGAACAUGAGGAUCACCCAUGUCUCUAAAGUCGAGGAUAUGGGCAGGUUAUAUCCGAACCAGAAGGCGAUCUGC			127	43.8
GCAGCACAGAUUUACAUGAGGAUCACCCAUGUCUAUUAAGAUGAGGAUAUGCAUCGAAUGAAGUUGCAGAAGGCAUUGUGCUGC			6.77	5.78
GCAGCACAGUUUUACAUGAGGAUCACCCAUGUCUAUUGAGAUGAGGAUAUGCAUCGAAUGAAGUUGCAGAAGGCAUUGUGCUGC			11.2	6.46
GCAGCACUGUAGUACAUGAGGAUCACCCAUGUCGAUUGUUAUGAGGAUAUGCAUCGUAUGAAGAUGCAGAAGGCAUUGUGCUGC			5.22	5.04
GCAGCGUAUGUAGGAUAUCGGUCAGUCUCUGAUCGAGAAGGACAUGAGGAUCACCCAUGUAAAUUACCGACUUUGUCGGGCUGC	7.14	9.62		
GCAGCGUAUGUAGGAUAUCGGUCAGUUUCUGAUCGAGAAGGACAUGAGGAUCACCCAUGUAUAUUCUAGCGUGAGCUAGGCUGC	18.2	25.5		
GCAUACAUUCGAGGAUAUCGGUGAACAAAUUAACGAGAAGGCGAUAGAAUGUCUCAUCUUAUGAACAUGAGGAUCACCCAUGUA			30	26.2
GCAUAUCAGGGAGGAUAUGACAUGAGGAUCACCCAUGUAAUUAUGGCUCUGUCAGAAGGCCCAUCGUCAGUAUAGUGACGAGAC	375	137		
GCAUCGCAUGUCAGGAUAUGCUGUACCUUGGUACAGCAGAAGGGACAUGAGGAUCACCCAUGUGCCUACGAUGC	29.2	169		
GCAUGACAAAGUCAUGCAAUACGAACAUGAGGAUCACCCAUGUAGGAUAUGCUACUCAAAGAGUAGCAGAAGGACAUGUGUCUU	33.2	182		
GCAUGACAAAGUCAUGCAUAACGAACAUGAGGAUCACCCAUGUAGGAUAUGCUACUCAAAGAGUAGCAGAAGGACAUGUGUCUU	31.1	160		
GCAUGUUGGUAGGAUAUGCAGCGAAAACCGCGAGUAGAAGGAUUGACAUGAGGAUCACCCAUGUGAACCUAAGG	27.1	59.2		
GCAUUGAUAACAGGAUAUAUGAAUCCUACAUGAGGAUCACCCAUGUAGGUGAUCAGCCGCGAUUAGUAGAAGGGUUAUCAAUGC			11.4	6.43
GCCAGCGCAUGAGGAUAUGCUCCCGUUUCGGGAGCAGAAGGCAUGUCAUAAGACAUGAGGAUCACCCAUGUAGUUAACAUGGCA			311	23
GCCAGCUAUGUAGGAUAUGCGCGGCGAGCCUGUGCAGAAGGACAUGAGGAUCACCCAUGUGUUGCGGUCUGAGUACUGAUCGCC	36.1	160		

Sequence	apparent Kd [1] [nM]	apparent Kd [2] [nM]	apparent Kd [3] [nM]	apparent Kd [4] [nM]
GCCAGGAUGUAAGGAUAUGCUGAGGAAUACUCAGCAGAAGGUACAUGAGGAUCACCCAUGUAAUCCUAAUAAUAAUAACCUGGC	11.1	16.6		
GCCAGUUAUGUAGGAUAUGCGCAGCGAGCCUGAGCAGAAGGACAUGAGGAUCACCCAUGUGUUGCGGUUUGAGUACUGAUCGCU	24.6	130		
GCCAGUUAUGUAGGAUAUGCGCGGCGAGCCUGAGCAGAAGGACAUGAGGAUCACCCAUGUGUUGCGGUCUGAGUACUGAUCGCU	30.1	155		
GCCAGUUAUGUAGGAUAUGCGCGGCGAGCCUGAGCAGAAGGACAUGAGGAUCACCCAUGUGUUGCGGUUUGAGUACUAAUCGCU	31.5	171		
GCCAUCGCAUGAGGAUAUGCUCCCGUUUCGGGAGCAGAAGGCAUGUCGUAAGACAUGAGGAUCACCCAUGUAGUUAAGAUGGCA			855	59.6
GCCAUCGCAUGAGGAUAUGCUCCGGUUUCCGGAGCAGAAGGCAUGUCGUAAGACAUGAGGAUCACCCAUGUAGUUAAGAUGGCA			1100	54.7
GCCAUCGCAUGAGGAUAUGCUCCGGUUUCCGGAGCAGAAGGCGUGUCAUAAGACAUGAGGAUCACCCAUGUAGCUAAGAUGGCA			249	10.8
GCCAUCGCAUGAGGAUAUGCUCGGGUUUCCCGAGCAGAAGGCAUGUGAUAACACAUGAGGAUCACCCAUGUAGUUAAGAUGGCA			5.69	4.83
GCCAUCGCAUGAGGAUAUGGUCAGGUUUCCUGACCAGAAGGCAUGUCAUAAGACAUGAGGAUCACCCAUGUAGUUAAGAUGGCA			717	48.4
GCCAUCGCGUGAGGAUAUGCUCCGGUUUCCGGAGCAGAAGGCAUGUCAUUAGACAUGAGGAUCACCCAUGUAGUUAAGAUGGCA			562	18.2
GCCAUCGGGUGAGGAUAUAAAAUUAUGAUUAAAUUAGAAGGCAUCUCAUAAGACAUGAGGAUCACCCAUGUAGUUAAGAUGGCA			90.6	31.9
GCCAUCGUAUGAGGAUAUGGCACCGAAACGGUGCCAGAAGGCAUGUCAAUAGACAUGAGGAUCACCCAUGUAUUAUCGAUGGCA			367	37.1
GCCCGGCCCGGGCCCACGGCAUCACAGGAUAUGCCGAUCACAUGAGGAUCACCCAUGUCAACUCCGCAGAAGGGUGAUAUCGUG			322	33.2
GCCGAGUGAGGAUAUACAUGAGGAUCACCCAUGUAAACACGAAAGCAAGUGUCCCUCAGUAGAAGGCGCCUGGA	14.2	16.6		
GCCGGUUAAGUCAGGAUAUACCUAUGGAUACAUAGGUAGAAGGGACAUGAGGAUCACCCAUGUUCCUCAUCGGC	16.1	48.9		
GCCUGAUCCACUUUAGGCCCAGACAGAAGGGCACACGGUCUAAGUCACAUGAGGAUCACCCAUGUGCAGGAUAUGUCUCGACUC	8.88	26.2		
GCCUUACAUGAGGAUCACCCAUGUGAGGAUAUUAACAGCUGCACUACUGAAGCGGCUGUAAGAAGGCACGUGGU	30.5	37.8		
GCCUUAUCUGUCAGGAUAUACAAUAUUUUUUUUUUGUAGAAGGGACAUGAGGAUCACCCAUGUACAUUACAUUG	31.3	71.8		
GCGACGAUCGAGAAGGCCACUACAUGAGGAUCACCCAUGUCGUGGUGUAUUGGAGGAUAUCGAUCAGCGUCUUAUGAGGACAUG	5.13	7.68		
GCGAGUAAAGCAGGAUAUCUAAUAUCACGGAAACAUGAGGAUCACCCAUGUAGAGAAGGGCUAAGUCAUACAAUUCGAACUCGC	14.1	10.5		
GCGAUUAAGUAGAAGGUACGAUAUAUAUCAUUGUAAGGAUAUACUUACAUGAGGAUCACCCAUGUUAAAGGUUAUAAUAAUCGC			94.6	28
GCGAUUUUGUAAGGAUAUACUCGAGUUUUAAGAGUAGAAGGUACUUACAUGAGGAUCACCCAUGUCUAACGAAAUACUAGUCGC			10.5	8.44
GCGCCAUCGUGAGAUGGCGUAUAUACAUGAGGAUCACCCAUGUAGGAUAUCGAUUGCUUUGCAGUCGAGAAGGGCAUGUAAUUU	33.5	43.9		
GCGCUACAUGAGGAUCACCCAUGUGCGAACGCACGAGGAUAUGCAUGGGCUAAUGCUGGUGCAGAAGGCGUGGCGC			31.8	22.6
GCGGCUCACAUGAGGAUCACCCAUGUUCGCAUAUUGUGAAACAGAAGGCGGACUCAGCGAUGGGCCGAGGAUAUGUUUCCCACA			124	25.8
GCGGUACAUGAGGAUCACCCAUGUCAGGAUAUCCGCUGUUUGUCGAUUGGCAGGCGGUGGAGAAGGGACCUCGC	97.5	98.5		
GCGGUACAUGAGGAUCACCCAUGUCAGGAUAUCCGCUGUUUGUUGAUUGGCAGGCGGUGGAGAAGGGACUUCGC	35.2	33.4		
